This is an account of results in ChEMBL document CHEMBL3102750 (J Med Chem, 2013).

Data set [1] addresses T1, Muscarinic acetylcholine receptor M5 (Homo sapiens) (UniProt P08912).
T1 sequence (whole entry): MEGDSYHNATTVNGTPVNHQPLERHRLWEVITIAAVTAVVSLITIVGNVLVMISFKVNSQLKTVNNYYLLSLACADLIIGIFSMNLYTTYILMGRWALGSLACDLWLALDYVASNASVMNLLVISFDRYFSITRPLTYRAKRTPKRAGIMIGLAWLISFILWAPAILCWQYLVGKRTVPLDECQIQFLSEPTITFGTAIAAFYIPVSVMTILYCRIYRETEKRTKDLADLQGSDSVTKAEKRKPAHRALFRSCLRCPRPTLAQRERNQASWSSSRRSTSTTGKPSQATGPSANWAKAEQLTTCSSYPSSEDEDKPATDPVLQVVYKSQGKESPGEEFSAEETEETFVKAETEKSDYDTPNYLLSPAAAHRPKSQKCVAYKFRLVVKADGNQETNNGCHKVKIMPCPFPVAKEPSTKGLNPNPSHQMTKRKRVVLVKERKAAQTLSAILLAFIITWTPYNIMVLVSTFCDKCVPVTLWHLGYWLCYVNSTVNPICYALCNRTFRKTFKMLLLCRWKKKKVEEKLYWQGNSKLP
The data set can be described thus: Negative allosteric modulation of human muscarinic acetylcholine receptor M5 expressed in CHO cells assessed as reduction of acetylcholine-induced calcium mobilization at 10 uM incubated for 150 secs prior to acetylcholine induction by Fluo-4 AM staining-based fluorescence assay relative to control. It counts as functional, cell-based. Set-up: scale not given: the % may be the effect or the level left. (In general: Calcium assays in cells follow changes in intracellular calcium, usually with a dye or a luminescent sensor.)

Data set [2] deals with T2, Muscarinic acetylcholine receptor M2 (Homo sapiens, UniProt P08172).
T2 sequence (P08172 whole entry): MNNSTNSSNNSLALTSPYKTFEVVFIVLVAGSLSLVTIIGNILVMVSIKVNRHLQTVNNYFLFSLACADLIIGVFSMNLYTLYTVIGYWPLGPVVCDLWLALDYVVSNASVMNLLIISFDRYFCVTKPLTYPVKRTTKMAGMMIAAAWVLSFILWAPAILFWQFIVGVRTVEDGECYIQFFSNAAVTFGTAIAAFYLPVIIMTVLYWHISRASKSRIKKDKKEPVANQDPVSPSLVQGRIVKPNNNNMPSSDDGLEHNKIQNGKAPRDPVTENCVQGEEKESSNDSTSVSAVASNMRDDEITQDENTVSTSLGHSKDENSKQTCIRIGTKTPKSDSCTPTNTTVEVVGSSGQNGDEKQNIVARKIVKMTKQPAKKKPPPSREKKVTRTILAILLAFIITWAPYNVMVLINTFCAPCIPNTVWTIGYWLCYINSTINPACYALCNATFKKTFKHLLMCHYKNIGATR
Description: Negative allosteric modulation of human muscarinic acetylcholine receptor M2 expressed in CHO cells assessed as inhibition of acetylcholine-induced calcium mobilization incubated for 150 secs prior to acetylcholine induction by Fluo-4 AM staining-based fluorescence assay. The data set is classed as functional, cell-based.

Data set [3] concerns the target T3, Muscarinic acetylcholine receptor M5 (Homo sapiens, UniProt P08912).
T3 sequence (P08912 whole entry): T1 sequence (whole entry)
Description: Negative allosteric modulation of human muscarinic acetylcholine receptor M5 expressed in CHO cells assessed as inhibition of acetylcholine-induced calcium mobilization incubated for 150 secs prior to acetylcholine induction by Fluo-4 AM staining-based fluorescence assay. It counts as functional, cell-based.

A short description of data set [4]: Ratio of unbound brain to plasma partition coefficient in Sprague-Dawley rat at 10 mg/kg, po measured at 1 hr. It counts as ADME, organism-based. Set-up: dose 10 mg/kg, route oral. The essentials:
(§1)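 Oral CNS distribution study in male Sprague-Dawley rats (n=2), 10 mg/kg; brain and plasma sampled one hour post-dose. Total (Kp) and unbound (Kp,uu) brain-plasma partition coefficients calculated, with unbound fractions from plasma and brain homogenate binding.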

Data set [5] in a line: Tmax in po dosed Sprague-Dawley rat. The data set is classed as ADME, organism-based. The note with it: in vivo.
A further data set deals with Cytochrome P450 3A4 (Homo sapiens, UniProt P08684). The data set can be described thus: Inhibition of CYP3A4 in human liver microsomes using midazolam as substrate preincubated for 15 mins followed by NADPH addition measured after 8 mins by LC/MS/MS analysis. It counts as ADME.
Cytochrome P450 3A4, sequence (P08684 whole entry): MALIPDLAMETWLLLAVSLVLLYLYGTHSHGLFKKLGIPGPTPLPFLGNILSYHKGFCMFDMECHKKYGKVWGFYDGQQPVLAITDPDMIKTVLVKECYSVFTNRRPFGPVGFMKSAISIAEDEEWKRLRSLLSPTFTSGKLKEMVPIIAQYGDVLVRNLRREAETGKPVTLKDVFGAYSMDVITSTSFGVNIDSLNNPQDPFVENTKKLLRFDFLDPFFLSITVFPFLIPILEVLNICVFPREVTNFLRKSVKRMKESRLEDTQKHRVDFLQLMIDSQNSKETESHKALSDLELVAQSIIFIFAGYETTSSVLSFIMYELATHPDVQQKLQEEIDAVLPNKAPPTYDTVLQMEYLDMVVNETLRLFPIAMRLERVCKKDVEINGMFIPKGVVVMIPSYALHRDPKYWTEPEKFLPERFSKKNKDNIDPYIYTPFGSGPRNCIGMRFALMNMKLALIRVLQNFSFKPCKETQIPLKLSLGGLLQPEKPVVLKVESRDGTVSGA
In another data set the target is Cytochrome P450 2C9 (Homo sapiens, UniProt P11712). Description: Inhibition of CYP2C9 in human liver microsomes using diclofenac as substrate preincubated for 15 mins followed by NADPH addition measured after 8 mins by LC/MS/MS analysis. It counts as ADME. For orientation: Microsomes from liver hold many membrane-bound enzymes, among them those of drug oxidation.
Cytochrome P450 2C9, sequence (P11712 whole entry): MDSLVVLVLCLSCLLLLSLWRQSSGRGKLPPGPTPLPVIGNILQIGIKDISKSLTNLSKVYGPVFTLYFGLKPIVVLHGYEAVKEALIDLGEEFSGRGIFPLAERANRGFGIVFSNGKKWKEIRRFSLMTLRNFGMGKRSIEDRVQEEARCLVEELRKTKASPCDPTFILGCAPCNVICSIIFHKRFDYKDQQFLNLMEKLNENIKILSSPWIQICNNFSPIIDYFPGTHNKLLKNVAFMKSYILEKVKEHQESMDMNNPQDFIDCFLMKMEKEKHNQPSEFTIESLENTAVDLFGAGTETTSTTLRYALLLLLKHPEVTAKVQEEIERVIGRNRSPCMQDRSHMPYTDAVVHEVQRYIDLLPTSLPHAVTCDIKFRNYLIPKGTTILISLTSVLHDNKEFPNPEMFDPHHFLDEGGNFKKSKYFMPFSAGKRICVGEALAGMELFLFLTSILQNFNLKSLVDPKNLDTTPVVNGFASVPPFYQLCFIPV

Data set [6] relates to Cynomolgus monkey. Description: Elimination half life in cynomolgus monkey at 1 mg/kg, iv. It counts as ADME, organism-based, Macaca fascicularis. Also noted: dose 1 mg/kg, route intravenous. The note with it: in vivo.
Data set [7] is described as follows: Ratio of brain to plasma partition coefficient in Sprague-Dawley rat at 10 mg/kg, po measured at 1 hr. Set-up: dose 10 mg/kg, route oral. The data set is classed as ADME, organism-based. Put shortly:
as §1

Data set [8] in a line: Cmax in po dosed Sprague-Dawley rat. The data set is classed as ADME, organism-based. Also noted: route oral. The conditions noted are these: in vivo.
The test system of data set [9] is Plasma. The data set can be described thus: Fraction unbound in Sprague-Dawley rat plasma at 5 uM after 4 hrs by equilibrium dialysis method. The data set is classed as ADME, cell-free. Put shortly:
(§2)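 Fraction unbound determined in plasma from rat, cynomolgus monkey and human.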
(In equilibrium dialysis free small molecules cross a membrane that holds back macromolecules.)

Data set [10] is described as follows: Plasma clearance in Sprague-Dawley rat at 1 mg/kg, iv. The data set is classed as ADME, organism-based. Set-up: dose 1 mg/kg, route intravenous.
The test system of data set [11] is Cynomolgus monkey. The data set can be described thus: Volume of distribution at steady state in cynomolgus monkey at 1 mg/kg, iv. Also noted: dose 1 mg/kg, route intravenous. It counts as ADME, organism-based, Macaca fascicularis. The note with it: in vivo.
Data set [12] relates to Plasma. The data set can be described thus: Fraction unbound in cynomolgus monkey plasma at 5 uM after 4 hrs by equilibrium dialysis method. The data set is classed as ADME, cell-free, Macaca fascicularis. Put shortly: as §2
Data set [13] concerns the target Cannabinoid receptor 1 (Homo sapiens) (UniProt P21554). Description: Binding affinity to human CB1 receptor at 10 uM by radioligand binding assay relative to control.
Data set [14] can be described thus: Fraction unbound in Sprague-Dawley rat brain at 5 uM after 4 hrs by equilibrium dialysis method. The data set is classed as ADME, tissue-based. Put shortly:
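Nonspecific binding measured in rat brain homogenate to give unbound fraction in brain (fu,br).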

A short description of data set [15]: Oral bioavailability in Sprague-Dawley rat. The note with it: in vivo. The data set is classed as ADME, organism-based.
The test system of data set [16] is Plasma. The data set can be described thus: Fraction unbound in human plasma at 5 uM after 4 hrs by equilibrium dialysis method. The data set is classed as ADME, cell-free. The essentials: as §2
For the next data set, the target named is Cytochrome P450 2D6 (Homo sapiens, UniProt P10635). The data set can be described thus: Inhibition of CYP2D6 in human liver microsomes using dextromethorphan as substrate preincubated for 15 mins followed by NADPH addition measured after 8 mins by LC/MS/MS analysis. The data set is classed as ADME.
Cytochrome P450 2D6, sequence (P10635 whole entry): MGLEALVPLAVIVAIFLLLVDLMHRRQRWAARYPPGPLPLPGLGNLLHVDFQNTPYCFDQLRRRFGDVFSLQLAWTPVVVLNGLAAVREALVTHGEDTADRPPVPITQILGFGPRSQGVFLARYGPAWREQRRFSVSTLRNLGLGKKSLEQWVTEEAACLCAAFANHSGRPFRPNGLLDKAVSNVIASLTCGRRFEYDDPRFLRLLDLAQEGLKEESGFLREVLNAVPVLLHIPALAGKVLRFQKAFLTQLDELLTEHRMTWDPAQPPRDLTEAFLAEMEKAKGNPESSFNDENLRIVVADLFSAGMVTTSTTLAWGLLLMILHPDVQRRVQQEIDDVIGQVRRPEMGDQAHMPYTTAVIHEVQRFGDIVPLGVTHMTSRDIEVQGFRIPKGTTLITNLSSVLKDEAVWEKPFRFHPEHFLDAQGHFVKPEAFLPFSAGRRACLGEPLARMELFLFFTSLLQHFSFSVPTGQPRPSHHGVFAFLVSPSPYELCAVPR
A short description of data set [17]: Elimination half life in Sprague-Dawley rat at 1 mg/kg, iv. It counts as ADME, organism-based. Set-up: dose 1 mg/kg, route intravenous. The conditions noted are these: in vivo, read-out: beta t1/2 (converted).
For the next data set, the system named is Rattus norvegicus. Description: Volume of distribution at steady state in Sprague-Dawley rat at 1 mg/kg, iv. The data set is classed as ADME, organism-based. Also noted: dose 1 mg/kg, route intravenous. The note with it: in vivo.

Cannabinoid receptor 1 (Homo sapiens), sequence (P21554 whole entry): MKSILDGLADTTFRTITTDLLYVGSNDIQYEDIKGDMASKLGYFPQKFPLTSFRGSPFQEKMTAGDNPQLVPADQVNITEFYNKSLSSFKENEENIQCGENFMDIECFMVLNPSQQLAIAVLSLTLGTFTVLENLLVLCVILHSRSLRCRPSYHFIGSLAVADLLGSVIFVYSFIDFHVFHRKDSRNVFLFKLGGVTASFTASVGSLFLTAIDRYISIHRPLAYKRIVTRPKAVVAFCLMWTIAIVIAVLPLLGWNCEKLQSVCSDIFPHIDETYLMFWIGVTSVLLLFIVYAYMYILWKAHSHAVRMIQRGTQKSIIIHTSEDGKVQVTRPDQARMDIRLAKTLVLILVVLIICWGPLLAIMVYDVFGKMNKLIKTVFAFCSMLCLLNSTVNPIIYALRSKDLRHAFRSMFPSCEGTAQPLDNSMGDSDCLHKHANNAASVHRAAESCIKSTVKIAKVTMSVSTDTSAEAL

By IC50 is commonly meant the concentration that gives 50% inhibition. Turning to `O=C(c1ccc(F)c(F)c1)N1CCN2C(=O)c3ccccc3C12c1ccccc1` (configuration not stated), in data set [1], the Activity is 0%. For the same compound, the IC50 in [2] was over 30 µM; in [3], 1.05 µM.
A word on the Tmax: it is the time from dosing to the highest level. What is called Cmax is the highest concentration seen after dosing. The clearance is a measure of how efficiently the substance is removed, as volume per time. By Vdss is commonly meant the apparent volume that relates the amount in the body to the concentration in plasma or blood. The term inhibition denotes the drop in the measured response relative to a control, in per cent. For orientation: bioavailability means the share of a dose that reaches the circulation, judged against a reference dose that is usually intravenous. As for `O=C(c1ccc(F)c(F)c1)N1CCN2C(=O)c3ccccc3[C@@]12c1ccc(Cl)cc1`, the “K(p,uu,brain)” value in data set [4] amounted to 0.2. Also, the Tmax in data set [5] was 7 h. Further, the IC50 at Cytochrome P450 3A4 was 16 µM; on Cytochrome P450 2C9, 7.4 µM; in data set [2] it was over 30 µM; on Cytochrome P450 2D6, 26 µM. For the same compound, in the data set on Cynomolgus monkey [6], the “beta t1/2” value is 10 h. Besides, in [7], the BPR was 1.8. In [8], the Cmax was 1400 nM. The Fu in the data set with Plasma [9] stood at 0.029; in the data set on Plasma [12] it was 0.001; in data set [14] it was 0.003; with Plasma [16] it was 0.013. The compound also registered a clearance in data set [10] of 2.5 mL/min/kg. In addition, the volume of distribution (Vdss) was found to be 1.9 L/kg in the data set with Cynomolgus monkey [11] and 16 L/kg with Rattus norvegicus. The inhibition in [13] was 66%. In data set [15], this compound had a bioavailability of 80%. The half-life in [17] was 80 h.
